{
  "source": "paper PMC9170026",
  "about": "(Proceedings of the National Academy of Sciences of the …, 2022)",
  "key": {"[1]": {"test_system": "TNF-α–induced MAP3K1-IKKβ–mediated NF-κB activation", "format": "cell-based", "details": "MAP3K1-WT transfected HeLa, TNF-α 20 ng/mL, 6 h"}, "[2]": {"assay": "Metabolic stability in human liver S9 fraction", "format": "in vitro ADME"}, "MAP3K1-WT–induced p-IKKβ": {"test_system": "MAP3K1-WT–induced p-IKKβ", "assay": "Western blot of MAP3K1-WT transfected HeLa cells", "format": "cell-based"}, "[3]": {"assay": "Oral and intravenous dose pharmacokinetic studies in mice", "details": "mouse, in vivo"}, "[4]": {"test_system": "TNF-α–induced MAP3K1-IKKβ–mediated NF-κB activity", "assay": "HeLa luciferase reporter under NF-κB response element", "format": "cell-based"}, "NF-κB pathway proteins": {"test_system": "NF-κB pathway proteins", "assay": "Western blot of NF-κB pathway proteins in MiaPaCa2 cells, 6 h", "format": "cell-based, human", "details": "MiaPaCa2, 6h, dose-response"}, "IKKβ [5]": {"target": "T1, IKKβ (Homo sapiens, UniProt O14920)", "T1 sequence (O14920 1-756)": "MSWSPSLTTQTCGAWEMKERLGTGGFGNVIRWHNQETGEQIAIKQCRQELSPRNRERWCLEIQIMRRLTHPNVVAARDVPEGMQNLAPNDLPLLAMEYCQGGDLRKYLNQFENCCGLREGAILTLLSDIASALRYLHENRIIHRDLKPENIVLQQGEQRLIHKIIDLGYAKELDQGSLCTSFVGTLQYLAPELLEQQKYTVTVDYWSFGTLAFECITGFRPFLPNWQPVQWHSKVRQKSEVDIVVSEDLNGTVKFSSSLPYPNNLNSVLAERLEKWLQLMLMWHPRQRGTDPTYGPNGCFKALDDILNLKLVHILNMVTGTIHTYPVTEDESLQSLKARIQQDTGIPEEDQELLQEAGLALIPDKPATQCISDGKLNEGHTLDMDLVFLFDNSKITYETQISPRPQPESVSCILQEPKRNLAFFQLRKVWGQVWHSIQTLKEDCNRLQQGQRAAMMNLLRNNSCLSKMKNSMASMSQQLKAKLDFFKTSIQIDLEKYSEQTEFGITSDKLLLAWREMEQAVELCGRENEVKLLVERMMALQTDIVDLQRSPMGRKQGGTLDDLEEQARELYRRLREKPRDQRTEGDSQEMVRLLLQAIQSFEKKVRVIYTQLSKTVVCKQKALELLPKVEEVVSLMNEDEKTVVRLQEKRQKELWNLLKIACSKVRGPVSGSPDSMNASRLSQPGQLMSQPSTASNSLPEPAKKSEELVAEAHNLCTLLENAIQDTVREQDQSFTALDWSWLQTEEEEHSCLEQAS", "assay": "KinomeSCAN binding to IKKβ"}, "IKKβ [6]": {"target": "T1, IKKβ", "assay": "10-point dose-response IKKβ kinase activity assay", "format": "biochemical"}, "[7]": {"test_system": "T3M4 orthotopic pancreatic tumors", "assay": "T3M4 orthotopic xenograft model", "format": "in vivo, athymic nude mice", "details": "40 mg/kg, by mouth"}, "p-IKKβ": {"test_system": "p-IKKβ", "assay": "p-IKKβ levels in MiaPaCa2 cells", "format": "cell-based", "details": "Homo sapiens, MIA PaCa-2, read-out: IC50 for reduction of p-IKKβ levels"}, "[8]": {"test_system": "328 kinase-associated peptides that correspond to 254 kinases", "assay": "KiNativ kinome profiling dose-response in PANC1 lysate", "format": "binding", "details": "PANC1 cell lysates, 1.25-10 μM", "outline": "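KiNativ kinome profiling done as a dose-response in PANC1 cells. Test compound was used at 1.25, 2.5, 5, 7.5 and 10 μM. Each kinase inhibited was recorded at each concentration.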"}, "MAP3K12": {"target": "MAP3K12", "details": "cited from earlier work"}, "[9]": {"test_system": "TNF-α–induced IKKβ-mediated NF-κB activation", "assay": "Dual luciferase assay-based screen of quinoxaline analogs", "format": "cell-based", "details": "relative to parent analog / 13-197", "outline": "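Dual-luciferase NF-κB reporter screen of quinoxaline analogs against TNF-α–stimulated, IKKβ-mediated NF-κB activation. Two reference compounds, the parent quinoxaline and an allosteric IKKβ inhibitor, served as controls marking the ends of the activity range. n = 4, reported as average ± SEM. P values from a two-tailed Student's t test.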"}},
  "note": "Where two headings read alike, the source gives them in different places.",
  "data": [
    {"molecule": "Cn1cc(-c2cnc3ccc(NC(=O)Nc4ccc(F)c(Br)c4)cc3n2)cn1", "note": "[39-100]", "values": [
      {"measurement": "inhibition of TNF-α–induced MAP3K1-IKKβ–mediated NF-κB activation", "setting": "[1]", "value": "inhibited"},
      {"measurement": "improvement of t1/2 (stability) over 13-197", "setting": "[2]", "value": "~8", "unit": "fold"},
      {"measurement": "major metabolites", "setting": "[2]; 2h post-incubation", "value": "demethylated, glucuronidated, and sulfated products"},
      {"measurement": "MAP3K1-WT–induced p-IKKβ", "setting": "MAP3K1-WT–induced p-IKKβ", "value": "inhibited"},
      {"measurement": "improvement in oral bioavailability over 13-197", "setting": "[3]", "value": "~12", "unit": "fold"},
      {"measurement": "inhibition of TNF-α–induced NF-κB reporter activity", "setting": "[4]", "value": "selectively inhibited"},
      {"measurement": "Bcl-xL levels", "setting": "NF-κB pathway proteins", "value": "no change in Bcl-xL"},
      {"measurement": "IκBα phosphorylation", "setting": "NF-κB pathway proteins", "value": "inhibited IκBα phosphorylation in a dose-dependent manner"},
      {"measurement": "in vitro IKKβ binding", "setting": "IKKβ [5]", "value": "did not bind"},
      {"measurement": "in vitro IKKβ binding", "setting": "IKKβ [5]; listed as IKAM-1", "value": "inactive"},
      {"measurement": "in vitro IKKβ enzymatic inhibition", "setting": "IKKβ [6]", "value": "inactive"},
      {"measurement": "Ki67 and CD31+ tumor cells vs vehicle", "setting": "[7]", "value": "reduced Ki67 and CD31^+ tumor cells"},
      {"measurement": "p-IKKβ expression in tumors (IHC) vs vehicle", "setting": "[7]", "value": "reduced expression of p-IKKβ"},
      {"measurement": "IC50", "setting": "p-IKKβ", "value": "2300 ± 200", "unit": "nM"},
      {"measurement": "kinome selectivity", "setting": "[8]", "value": "selectively inhibits MAP3K1"}
    ]},
    {"molecule": "CC(C)n1nc(-c2cnc(N)c(OC(F)(F)F)c2)cc1C1[C@H]2CN(C3COC3)C[C@@H]12", "note": "(some centres unmarked) [DLK-In-1]", "values": [
      {"measurement": "Ki", "setting": "MAP3K12", "value": 3, "unit": "nM"}
    ]},
    {"molecule": "Cn1cc(-c2cnc3ccc(NC(=O)Nc4ccc(Br)cc4)cc3n2)cn1", "note": "[analog 5]", "values": [
      {"measurement": "inhibition of TNF-α–induced IKKβ-mediated NF-κB activity (SAR screen)", "setting": "[9]", "value": "improved activity"}
    ]},
    {"molecule": "Cn1cc(-c2cnc3ccc(NC(=O)Nc4ccccc4Br)cc3n2)cn1", "note": "[analog 13]", "values": [
      {"measurement": "inhibition of TNF-α–induced IKKβ-mediated NF-κB activity (SAR screen)", "setting": "[9]", "value": "reduced the activity"}
    ]},
    {"molecule": "Cn1cc(-c2cnc3ccc(NC(=O)Nc4cccc(Br)c4)cc3n2)cn1", "note": "[compound 12]", "values": [
      {"measurement": "improvement of t1/2 (stability) over 13-197", "setting": "[2]", "value": "four-fold better"},
      {"measurement": "Bcl-xL levels", "setting": "NF-κB pathway proteins", "value": "no change in Bcl-xL"},
      {"measurement": "IκBα phosphorylation", "setting": "NF-κB pathway proteins", "value": "inhibited IκBα phosphorylation in a dose-dependent manner"},
      {"measurement": "Mcl-1 levels", "setting": "NF-κB pathway proteins", "value": "robust reduction in Mcl-1 levels"},
      {"measurement": "inhibition of TNF-α–induced IKKβ-mediated NF-κB activity (SAR screen)", "setting": "[9]", "value": "further improved the activity"}
    ]}
  ]
}
